A value given as a limit tells only on which side of the number the result lay.

Holding throughout (assay type): functional, cell-based, Mus musculus
Assay [1] concerns MOPC 315. Briefly: Antitumor activity against MOPC315 cell line determined by reduction of the [3H]thymidine incorporation after a 24-h incubation period. In short, it runs like this:
(§1)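 Mouse ascites tumor cells harvested 7 days after i.p. transplantation, washed, preincubated 4 h at 2.10^5 cells/mL in RPMI 1640 with 10% FCS and 1 mM glutamine under 5% CO2. Cells then exposed to compounds (ethanol stocks diluted in medium) for 24 h at 37°C. [3H]TdR (0.5 μCi) was added […] and cells were harvested 8 h later. Values are means of two experiments, each in 4-fold.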
(In general: Uptake of a labelled nucleoside into DNA is a usual measure of proliferation.)

The subject of assay [2] is L1210. Briefly: Antitumor activity against L1210 cell line determined by reduction of the [3H]thymidine incorporation after a 24-h incubation period. In outline: as §1
In assay [3] the test system is P815. The assay can be described thus: Antitumor activity against P815 cell line determined by reduction of the [3H]thymidine incorporation after a 24-h incubation period. In outline:
as §1

What is called IC50 is the midpoint of a concentration-inhibition curve. Low readings indicate higher potency, high ones lower potency. Consider “5-(2,2-Dimethyl-[1,3]dioxolan-4-yl)-2,2-dimethyl-6-[(triphenylstannanyl)-methyl]-tetrahydro-furo[2,3-d][1,3]dioxol-6-ol”, for which the IC50 in assay [1], in assay [2] and in assay [3] was above 5 µM each time.

As to “5-(2,2-Dimethyl-[1,3]dioxolan-4-yl)-2,2-dimethyl-6-triphenylstannanyl-tetrahydro-furo[2,3-d][1,3]dioxol-6-ol”, the half-inhibitory concentration (IC50) worked out at 0.67 µM in assay [1], 0.76 µM in assay [2] and 0.54 µM in assay [3].

TRIPHENYLTIN CHLORIDE: the IC50 in assay [1] is 0.2 µM; in assay [2] it was 0.18 µM; in assay [3], 0.13 µM.

The values above are taken from ChEMBL document CHEMBL1127092, “Crystal and molecular structure and in vitro antiproliferative and antitumor activity of two organotin (IV) carbohydrate compounds” (J Med Chem, 1993).
